Measured values reported in ChEMBL document CHEMBL4406859, “Antitumor and antiviral activities of 4-substituted 1,2,3-triazolyl-2,3-dibenzyl-L-ascorbic acid derivatives” (Eur J Med Chem, 2019).

What was measured:
A549 = experiment: Antiproliferative activity against human A549 cells assessed as reduction in cell viability incubated for 72 hrs by MTT assay; format: functional, cell-based; conditions: A549, 72 h
Method in brief: (§1)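 Cells (ATCC) grown in DMEM with 10 FBS, penicillin/streptomycin, 2 mM glutamine, 37 °C, 5 CO2. 5000 cells/well seeded; after 24 h, freshly prepared dilutions at five concentrations (0.01–100 μM) added for 72 h. MTT read-out; absorbance converted to percentage growth by NIH formulas. Two experiments in quadruplicate; IC50 by linear regression.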

CFPAC-1 = experiment: Antiproliferative activity against human CFPAC-1 cells assessed as reduction in cell viability incubated for 72 hrs by MTT assay; format: functional, cell-based; conditions: Homo sapiens, CFPAC-1, 72 h; read-out: IC50; method in brief: as §1
HCT-116 = experiment: Antiproliferative activity against human HCT116cells assessed as reduction in cell viability incubated for 72 hrs by MTT assay; format: functional, cell-based; conditions: HCT-116, 72 h; method in brief: as §1
HeLa = experiment: Antiproliferative activity against human HeLa cells assessed as reduction in cell viability incubated for 72 hrs by MTT assay; format: functional, cell-based; method in brief: as §1
HepG2 = experiment: Antiproliferative activity against human HepG2 cells assessed as reduction in cell viability incubated for 72 hrs by MTT assay; format: functional, cell-based; conditions: HepG2, 72 h; method in brief: as §1
MCF7 = experiment: Antiproliferative activity against human MCF7 cells assessed as reduction in cell viability incubated for 72 hrs by MTT assay; format: functional, cell-based; conditions: MCF7, 72 h; method in brief: as §1
SW-620 = experiment: Antiproliferative activity against human SW620 cells assessed as reduction in cell viability incubated for 72 hrs by MTT assay; format: functional, cell-based; conditions: SW-620, 72 h; method in brief: as §1
HFF = experiment: Cytotoxicity against human HFF cells assessed as reduction in cell viability incubated for 72 hrs by MTT assay; format: cell-based; method in brief: as §1
[1] = Cytotoxicity against human HELF cells assessed as minimum cytotoxic concentration by observing alteration in cell morphology incubated for 3 days by microscopic analysis; format: cell-based; conditions: HELF cells
Method in brief: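 Read-out is the minimum cytotoxic concentration (MCC): the lowest compound concentration giving a microscopically detectable change in cell morphology. Measured on confluent human embryonic lung (HEL) fibroblast cultures exposed to a range of compound concentrations.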

Human adenovirus 2 = experiment: Antiviral activity against Human adenovirus 2 infected in human HELF cells assessed as reduction in virus-induced cytopathogenicity incubated for 7 days by microscopic analysis; format: functional, organism-based; conditions: Human mastadenovirus C, 168 h
Human alphaherpesvirus 1 [2] = experiment: Antiviral activity against Herpes simplex virus 1 KOS infected in human HELF cells assessed as reduction in virus-induced cytopathogenicity incubated for 7 days by microscopic analysis; format: functional, organism-based; conditions: Human alphaherpesvirus 1, strain KOS, 168 h
Human alphaherpesvirus 2 = experiment: Antiviral activity against Herpes simplex virus 2 G infected in human HELF cells assessed as reduction in virus-induced cytopathogenicity incubated for 7 days by microscopic analysis; format: functional, organism-based; conditions: Human alphaherpesvirus 2, G, 168 h
Human alphaherpesvirus 1 [3] = experiment: Antiviral activity against Herpes simplex virus 1 TK-KOS-ACV infected in human HELF cells assessed as reduction in virus-induced cytopathogenicity incubated for 7 days by microscopic analysis; format: functional, organism-based; conditions: Human alphaherpesvirus 1, TK-KOS-ACV, 168 h
Human coronavirus 229E = experiment: Antiviral activity against Human coronavirus 229E infected in human HELF cells assessed as reduction in virus-induced cytopathogenicity incubated for 7 days by microscopic analysis; format: functional, organism-based; conditions: 168 h

## Cc1ccc(-c2cn(C[C@H](O)[C@H]3OC(=O)C(OCc4ccccc4)=C3OCc3ccccc3)nn2)cc1
A549
  IC50: 8.69 µM
CFPAC-1
  IC50: > 100 µM
HCT-116
  IC50: > 100 µM
HeLa
  IC50: 25.5 µM
HepG2
  IC50: 8.77 µM
MCF7
  IC50: > 100 µM
SW-620
  IC50: > 100 µM
HFF
  IC50: > 100 µM

## Cc1ccc(S(=O)(=O)NCc2cn(C[C@H](O)[C@H]3OC(=O)C(OCc4ccccc4)=C3OCc3ccccc3)nn2)cc1
A549
  IC50: 16.8 µM
CFPAC-1
  IC50: 68 µM
HCT-116
  IC50: 13.1 µM
HeLa
  IC50: 14.4 µM
HepG2
  IC50: 24.9 µM
MCF7
  IC50: 6.4 µM
SW-620
  IC50: 45.8 µM
HFF
  IC50: 0.05 µM

## CC(C)(C)OC(=O)N1CCN(C(=S)SCc2cn(C[C@H](O)[C@H]3OC(=O)C(OCc4ccccc4)=C3OCc3ccccc3)nn2)CC1
A549
  IC50: > 100 µM
CFPAC-1
  IC50: > 100 µM
HCT-116
  IC50: > 100 µM
HeLa
  IC50: > 100 µM
HepG2
  IC50: > 100 µM
MCF7
  IC50: > 100 µM
SW-620
  IC50: > 100 µM
HFF
  IC50: 0.06 µM

## COc1ccccc1-c1cn(C[C@H](O)[C@H]2OC(=O)C(OCc3ccccc3)=C2OCc2ccccc2)nn1
A549
  IC50: > 100 µM
CFPAC-1
  IC50: > 100 µM
HCT-116
  IC50: > 100 µM
HeLa
  IC50: > 100 µM
HepG2
  IC50: > 100 µM
MCF7
  IC50: > 100 µM
SW-620
  IC50: > 100 µM
HFF
  IC50: 0.05 µM

## O=C1O[C@H]([C@@H](O)Cn2cc(CCO)nn2)C(OCc2ccccc2)=C1OCc1ccccc1
A549
  IC50: > 100 µM
CFPAC-1
  IC50: > 100 µM
HCT-116
  IC50: 72.7 µM
HeLa
  IC50: 68.8 µM
HepG2
  IC50: 68.1 µM
MCF7
  IC50: 63.4 µM
SW-620
  IC50: > 100 µM
HFF
  IC50: 58.5 µM

## O=C1O/C(=C\Cn2cc(-c3cc(C(F)(F)F)cc(C(F)(F)F)c3)nn2)C(OCc2ccccc2)=C1OCc1ccccc1
A549
  IC50: > 100 µM
CFPAC-1
  IC50: > 100 µM
HCT-116
  IC50: > 100 µM
HeLa
  IC50: > 100 µM
HepG2
  IC50: > 100 µM
MCF7
  IC50: > 100 µM
SW-620
  IC50: > 100 µM
HFF
  IC50: > 100 µM

## Nc1ccn([C@H]2CC[C@@H](CO)O2)c(=O)n1 [ZALCITABINE]
[1]
  MCC at 72 h: > 250 µM
Human adenovirus 2
  EC50: 10 µM

## CCCCCc1ccc(-c2cn(C[C@H](O)[C@H]3OC(=O)C(OCc4ccccc4)=C3OCc3ccccc3)nn2)cc1
A549
  IC50: 6.22 µM
CFPAC-1
  IC50: 9.89 µM
HCT-116
  IC50: 13.8 µM
HeLa
  IC50: 8.39 µM
HepG2
  IC50: 7.46 µM
MCF7
  IC50: 9.01 µM
SW-620
  IC50: 12.2 µM
HFF
  IC50: > 100 µM

## O=C1O[C@H]([C@@H](O)Cn2cc(-c3ccc(Br)cc3)nn2)C(OCc2ccccc2)=C1OCc1ccccc1
A549
  IC50: 0.75 µM
CFPAC-1
  IC50: 5.83 µM
HCT-116
  IC50: 9.42 µM
HeLa
  IC50: 3.91 µM
MCF7
  IC50: 5.62 µM
SW-620
  IC50: 3.76 µM
HFF
  IC50: 5.1 µM

## CCCCc1cn(C/C=C2\OC(=O)C(OCc3ccccc3)=C2OCc2ccccc2)nn1
A549
  IC50: > 100 µM
CFPAC-1
  IC50: 72.5 µM
HCT-116
  IC50: 61.2 µM
HeLa
  IC50: 67.7 µM
HepG2
  IC50: 77.1 µM
MCF7
  IC50: 57.2 µM
HFF
  IC50: 49.5 µM
[1]
  MCC at 72 h: 100 µM
Human alphaherpesvirus 1 [2]
  EC50: > 100 µM
Human alphaherpesvirus 2
  EC50: 9.45 µM
Human alphaherpesvirus 1 [3]
  EC50: > 100 µM
Human adenovirus 2
  EC50: 20 µM
Human coronavirus 229E
  EC50: 8.45 µM

## O=C1O[C@H]([C@@H](O)CO)C(O)=C1O [ASCORBIC ACID]
A549
  IC50: > 100 µM
CFPAC-1
  IC50: > 100 µM
HCT-116
  IC50: > 100 µM
HeLa
  IC50: > 100 µM
HepG2
  IC50: > 100 µM
MCF7
  IC50: > 100 µM
SW-620
  IC50: > 100 µM
HFF
  IC50: > 100 µM

## COc1ccc(-c2cn(C[C@H](O)[C@H]3OC(=O)C(OCc4ccccc4)=C3OCc3ccccc3)nn2)cc1
A549
  IC50: 28.3 µM
CFPAC-1
  IC50: 26 µM
HCT-116
  IC50: > 100 µM
HeLa
  IC50: 16.4 µM
HepG2
  IC50: 46.4 µM
MCF7
  IC50: 99.7 µM
SW-620
  IC50: 58.2 µM
HFF
  IC50: < 0.01 µM

## O=C1O/C(=C\Cn2cc(C3CC3)nn2)C(OCc2ccccc2)=C1OCc1ccccc1
A549
  IC50: > 100 µM
CFPAC-1
  IC50: 97.1 µM
HCT-116
  IC50: 32.4 µM
HeLa
  IC50: 76.8 µM
HepG2
  IC50: 53.1 µM
MCF7
  IC50: 9.27 µM
SW-620
  IC50: 29.5 µM
HFF
  IC50: 17 µM

## O=C1O[C@H]([C@@H](O)Cn2cc(CNS(=O)(=O)c3ccc(Cl)cc3)nn2)C(OCc2ccccc2)=C1OCc1ccccc1
A549
  IC50: 2.87 µM
CFPAC-1
  IC50: 38.9 µM
HCT-116
  IC50: 8.38 µM
HeLa
  IC50: 13.6 µM
HepG2
  IC50: 7.51 µM
MCF7
  IC50: 4.17 µM
SW-620
  IC50: 18 µM
HFF
  IC50: 0.02 µM

## O=C1O[C@H]([C@@H](O)Cn2cc(-c3cc(C(F)(F)F)cc(C(F)(F)F)c3)nn2)C(OCc2ccccc2)=C1OCc1ccccc1
A549
  IC50: 28.9 µM
CFPAC-1
  IC50: 66.5 µM
HCT-116
  IC50: 57.2 µM
HeLa
  IC50: 35.5 µM
HepG2
  IC50: 33.8 µM
MCF7
  IC50: 45.9 µM
SW-620
  IC50: 49.2 µM
HFF
  IC50: 80.7 µM

## O=C1O[C@H]([C@@H](O)Cn2cc(-c3cccc(O)c3)nn2)C(OCc2ccccc2)=C1OCc1ccccc1
A549
  IC50: 59.9 µM
CFPAC-1
  IC50: 54.1 µM
HCT-116
  IC50: 42.9 µM
HepG2
  IC50: 62.7 µM
MCF7
  IC50: 51.8 µM
SW-620
  IC50: > 100 µM
HFF
  IC50: 39 µM

## O=C1O[C@H]([C@@H](O)Cn2cc(CCCCl)nn2)C(OCc2ccccc2)=C1OCc1ccccc1
A549
  IC50: 29 µM
CFPAC-1
  IC50: 58.8 µM
HCT-116
  IC50: 36.1 µM
HeLa
  IC50: 36.7 µM
HepG2
  IC50: 35 µM
MCF7
  IC50: 24.5 µM
SW-620
  IC50: 68.5 µM
HFF
  IC50: 27.1 µM

## O=C1O[C@H]([C@@H](O)Cn2cc(-c3cc(F)cc(F)c3)nn2)C(OCc2ccccc2)=C1OCc1ccccc1
A549
  IC50: 41.2 µM
CFPAC-1
  IC50: 62.4 µM
HCT-116
  IC50: 48.2 µM
HeLa
  IC50: 40.8 µM
HepG2
  IC50: 11.6 µM
MCF7
  IC50: 27.7 µM
SW-620
  IC50: > 100 µM
HFF
  IC50: > 100 µM

## O=C1O[C@H]([C@@H](O)Cn2cc(CNS(=O)(=O)c3ccc(F)cc3)nn2)C(OCc2ccccc2)=C1OCc1ccccc1
A549
  IC50: 22.5 µM
CFPAC-1
  IC50: 34.7 µM
HCT-116
  IC50: 22.9 µM
HeLa
  IC50: 25 µM
HepG2
  IC50: 18.3 µM
MCF7
  IC50: 26.8 µM
SW-620
  IC50: 41.1 µM
HFF
  IC50: 0.03 µM

## CCCCCc1ccc(-c2cn(C/C=C3\OC(=O)C(OCc4ccccc4)=C3OCc3ccccc3)nn2)cc1
A549
  IC50: > 100 µM
CFPAC-1
  IC50: > 100 µM
HCT-116
  IC50: > 100 µM
HeLa
  IC50: > 100 µM
HepG2
  IC50: > 100 µM
MCF7
  IC50: > 100 µM
SW-620
  IC50: > 100 µM
HFF
  IC50: > 100 µM

## O=C1O/C(=C\Cn2cc(CCCCl)nn2)C(OCc2ccccc2)=C1OCc1ccccc1
CFPAC-1
  IC50: > 100 µM
HCT-116
  IC50: 66.8 µM
HeLa
  IC50: 66.8 µM
HepG2
  IC50: 81.1 µM
MCF7
  IC50: 23.6 µM
SW-620
  IC50: 21.6 µM
HFF
  IC50: 94.1 µM

## CCCCCCCCCCc1cn(C/C=C2\OC(=O)C(OCc3ccccc3)=C2OCc2ccccc2)nn1
A549
  IC50: > 100 µM
CFPAC-1
  IC50: > 100 µM
HCT-116
  IC50: 98.8 µM
HeLa
  IC50: > 100 µM
HepG2
  IC50: > 100 µM
MCF7
  IC50: 72 µM
SW-620
  IC50: 91.7 µM
HFF
  IC50: > 100 µM

## Cc1cn([C@H]2C[C@H](F)[C@@H](CO)O2)c(=O)[nH]c1=O [ALOVUDINE]
[1]
  MCC at 72 h: > 250 µM
Human adenovirus 2
  EC50: 22 µM
